Assay results collected from several papers.
Values after ≈ are worked out from the molar mass of the structure shown.

| Compound | target or system | test | system | setting | quantity | value |
| --- | --- | --- | --- | --- | --- | --- |
| COc1c(N2C[C@@H]3CCCN[C@@H]3C2)c(F)cc2c(=O)c(C(=O)O)cn(C3CC3)c12 | Staphylococcus epidermidis | microbial growth, broth dilution |  | clinical isolate | MIC90 | 2 µg/mL (≈ 4.98 µM) |
| O=C(Nc1nccs1)c1ccc(-c2nc3ccc4[nH]ncc4c3c3c2CCCC3)cc1 | K562 | cell growth or viability, resazurin |  | 72 h | GI50 | > 10 µM |
| CCCCCCCCCCCCCCCCCCOc1ccc(CC(=O)OCC[N+](CC)(CC)CC)cc1 | HOP-62 | cell growth or viability, SRB |  | 10 µM | inhibition | 2.95% |
| C=C[C@]1(C)C[C@@H](OC(=O)CS[C@@H]2C[C@H]3CC[C@@H](C2)N3C)[C@]2(C)[C@H](C)CC[C@]3(CCC(=O)[C@H]32)[C@@H](C)[C@@H]1O | Staphylococcus epidermidis | microbial growth | MRSE | clinical isolate | MIC90 | 0.0625 µg/mL (≈ 0.121 µM) |
| CCCCCCCCCCCCCCCCCCOCC(COP(=O)([O-])OCC[N+](C)(C)C)OC (stereo not drawn) | HOP-92 | cell growth or viability, SRB |  | 10 µM | inhibition | 40.1% |
| CC[C@H]1OC(=O)[C@H](C)[C@@H](O[C@H]2C[C@@](C)(OC)[C@@H](O)[C@H](C)O2)[C@H](C)[C@@H](O[C@@H]2O[C@H](C)C[C@H](N(C)C)[C@H]2O)[C@](C)(O)C[C@@H](C)/C(=N\OCOCCOC)[C@H](C)[C@@H](O)[C@]1(C)O | Staphylococcus epidermidis | microbial growth |  | clinical isolate | MIC90 | 64 µg/mL (≈ 76.5 µM) |
| CC(=O)OC[C@H]1O[C@@H](n2cnc(N)nc2=O)[C@H](OC(C)=O)[C@@H]1OC(C)=O | OCI-Ly1 | cell growth or viability, ATP luminescence |  | 0.1 µM, 5 days | viability | 177% |
| O=C(NC1CCCCC1)c1ccc(-c2nc3ccc4[nH]ncc4c3c3c2CCCC3)cc1 | K562 | cell growth or viability, resazurin |  | 72 h | GI50 | > 10 µM |
| CCCCCCCCCCCCCCCCCCOc1ccccc1CC(=O)OCCC[N+](C)(C)C | HOP-92 | cell growth or viability, SRB |  | 10 µM | inhibition | 60.4% |
| O=C(NCCN1CCCC1)c1ccc(-c2nc3ccc4[nH]ncc4c3c3c2CCCC3)cc1 | K562 | cell growth or viability, resazurin |  | 72 h | GI50 | 2.7 µM |
| COC(=O)CNC(=O)C(=O)OC | OCI-Ly1 | cell growth or viability, ATP luminescence |  | 1 µM, 5 days | viability | 146% |
| Cc1ccc2[nH]nc(-c3nnc(Nc4ccc(Cl)c(Br)c4)s3)c2c1 | Staphylococcus epidermidis | microbial growth | ATCC12228 |  | MIC | 235 µg/mL (≈ 558 µM) |
| CN(C)CCNC(=O)c1ccc(-c2nc3ccc4[nH]ncc4c3c3c2CCCC3)s1 | K562 | cell growth or viability, resazurin |  | 72 h | GI50 | 0.805 µM |
| O=C(Nc1ccc(Cl)cc1)C1CCCN(C(=O)c2cc(C(F)(F)F)cc(C(F)(F)F)c2)C1 (racemic) | OCI-Ly1 | cell growth or viability, ATP luminescence |  | 1 µM, 5 days | viability | 161% |
| O=C(NCCc1ccccn1)c1ccc(-c2nc3ccc4[nH]ncc4c3c3c2CCCC3)cc1 | K562 | cell growth or viability, resazurin |  | 72 h | GI50 | 8.4 µM |
| O=C(NO)c1ccc(CC(=O)N(CCO)c2ccccc2)cc1 | OCI-Ly1 | cell growth or viability, ATP luminescence |  | 1 µM, 5 days | viability | 74.7% |
| O=C(NCCN1CCCCC1)c1ccc(-c2nc3ccc4[nH]ncc4c3c3c2CCCC3)cc1 | K562 | cell growth or viability, resazurin |  | 72 h | GI50 | 7.5 µM |
| Cc1ccc2[nH]nc(-c3nnc(Nc4ccc(O)cc4)s3)c2c1 | Staphylococcus epidermidis | microbial growth | ATCC12228 |  | MIC | 140 µg/mL (≈ 432 µM) |

| Compound | target or system | test | system | setting | quantity | value |
| --- | --- | --- | --- | --- | --- | --- |
| CC1(C)S[C@@H]2[C@H](NC(=O)[C@H](N)c3ccccc3)C(=O)N2[C@H]1C(=O)O | Staphylococcus epidermidis | microbial growth | MRSE | clinical isolate | MIC90 | > 128 µg/mL |
| CC[C@H]1OC(=O)[C@H](C)[C@@H](O[C@H]2C[C@@](C)(OC)[C@@H](O)[C@H](C)O2)[C@H](C)[C@@H](O[C@@H]2O[C@H](C)C[C@H](N(C)C)[C@H]2O)[C@](C)(O)C[C@@H](C)CN(C)[C@H](C)[C@@H](O)[C@]1(C)O | Staphylococcus epidermidis | microbial growth | ATCC12228 |  | MIC | < 98 µg/mL |
| O=C(CCCCCCC(=O)Nc1ccccc1)NO | OCI-Ly1 | cell growth or viability, ATP luminescence |  | 0.5 µM, 5 days | viability | 74.3% |
| CN[C@H](CC(C)C)C(=O)N[C@H]1C(=O)N[C@@H](CC(N)=O)C(=O)N[C@H]2C(=O)N[C@H]3C(=O)N[C@H](C(=O)N[C@H](C(=O)O)c4cc(O)cc(O)c4-c4cc3ccc4O)[C@H](O)c3ccc(c(Cl)c3)Oc3cc2cc(c3O[C@@H]2O[C@H](CO)[C@@H](O)[C@H](O)[C@H]2O[C@H]2C[C@](C)(N)[C@H](O)[C@H](C)O2)Oc2ccc(cc2Cl)[C@H]1O | Staphylococcus epidermidis | microbial growth, broth dilution |  | clinical isolate | MIC90 | 2 µg/mL (≈ 1.38 µM) |
| Cc1ccc2[nH]nc(-c3nnc(Nc4ccc(F)cc4)s3)c2c1 | Staphylococcus epidermidis | microbial growth | ATCC12228 |  | MIC | 123 µg/mL (≈ 377 µM) |
| O=C(Nc1cccc(Br)c1)c1cccc(S(=O)(=O)N2CCCCCC2)c1 | OCI-Ly1 | cell growth or viability, ATP luminescence |  | 0.5 µM, 5 days | viability | 157% |
| CN(C)CCN(C)C(=O)c1ccc(-c2nc3ccc4[nH]ncc4c3c3c2CCCCC3)nc1 | K562 | cell growth or viability, resazurin |  | 72 h | GI50 | > 10 µM |
| CCCCCCCCCCCCCCCCCCOc1ccc(CC(=O)OCC[N+]2(C)CCCCC2)cc1 | HOP-92 | cell growth or viability, SRB |  | 10 µM | inhibition | 2.18% |
| O=C(CCCCCCSc1ccc2ccccc2c1)NO | OCI-Ly1 | cell growth or viability, ATP luminescence |  | 0.5 µM, 5 days | viability | 173% |
| CCCCCCCCCCCCCCCCCCOc1cccc(CC(=O)OCC[N+](C)(C)C)c1 | HOP-92 | cell growth or viability, SRB |  | 10 µM | inhibition | 12.2% |
| CC(=O)NC[C@H]1CN(c2ccc(N3CCOCC3)c(F)c2)C(=O)O1 | Staphylococcus epidermidis | microbial growth |  | clinical isolate | MIC90 | 2 µg/mL (≈ 5.93 µM) |
| CCCCCCCCCCCCCCCCCCOc1cccc(CC(=O)OCC[N+]2(C)CCOCC2)c1 | HOP-62 | cell growth or viability, SRB |  | 10 µM | inhibition | 9.38% |
| O=C(/C=C/c1cccc(C(=O)NO)c1)NO | OCI-Ly1 | cell growth or viability, ATP luminescence |  | 1 µM, 5 days | viability | 72.5% |
| CN(C)CCNC(=O)c1ccc(-c2nc3ccc4[nH]ncc4c3c3c2CCCCC3)cc1 | K562 | cell growth or viability, resazurin |  | 72 h | GI50 | 1.5 µM |
| Cc1ccc2[nH]nc(-c3nnc(Nc4ccc(Br)cc4)s3)c2c1 | Staphylococcus epidermidis | microbial growth | ATCC12228 |  | MIC | 190 µg/mL (≈ 493 µM) |
| CCCCCCCCCCCCCCCCCCOc1ccccc1CC(=O)OCC[N+]1(C)CCCCC1 | HOP-62 | cell growth or viability, SRB |  | 10 µM | inhibition | 30% |
| Cc1cc(O)cc(Nc2nnc(-c3n[nH]c4ccc(C)cc34)s2)c1 | Staphylococcus epidermidis | microbial growth | ATCC12228 |  | MIC | 201 µg/mL (≈ 596 µM) |
| CCCCCCCCCCCCCCCCCCOc1ccc(CC(=O)OCCC[N+](C)(C)C)cc1 | HOP-92 | cell growth or viability, SRB |  | 10 µM | inhibition | 22.1% |
